Molecules are shown by their SMILES. Bounds are passed on as bounds.

This is an account of results in ChEMBL document CHEMBL3390837, “Bridged tetrahydroisoquinolines as selective NADPH oxidase 2 (Nox2) inhibitors” (Medchemcomm, 2013).

The target in data set [1] is T1, NADPH oxidase 2 (Homo sapiens, UniProt P04839).
T1 sequence (P04839 whole entry): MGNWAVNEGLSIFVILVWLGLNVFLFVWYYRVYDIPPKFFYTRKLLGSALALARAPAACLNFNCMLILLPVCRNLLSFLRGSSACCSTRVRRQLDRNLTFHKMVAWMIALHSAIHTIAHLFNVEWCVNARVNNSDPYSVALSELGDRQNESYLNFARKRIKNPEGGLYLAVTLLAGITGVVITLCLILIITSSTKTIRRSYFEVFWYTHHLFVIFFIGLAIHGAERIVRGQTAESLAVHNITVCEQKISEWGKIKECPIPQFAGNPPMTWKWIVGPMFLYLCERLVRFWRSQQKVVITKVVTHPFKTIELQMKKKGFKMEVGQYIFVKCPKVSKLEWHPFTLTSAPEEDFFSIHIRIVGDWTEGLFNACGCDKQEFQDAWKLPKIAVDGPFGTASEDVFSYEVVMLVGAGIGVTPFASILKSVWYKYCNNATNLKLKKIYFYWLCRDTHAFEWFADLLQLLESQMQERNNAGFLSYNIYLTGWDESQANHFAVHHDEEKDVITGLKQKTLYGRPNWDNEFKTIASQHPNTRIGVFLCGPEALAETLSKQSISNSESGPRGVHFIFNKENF
Kind of data set: Inhibition of full length human NOX2 transfected in COS 22 cells assessed as inhibition of Phorbol 12-myristate 13-acetate-stimulated ROS generation by chemiluminescence assay. In kind it is cell-based. As to conditions: read-out: IC50; call rule not given here. In outline:
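COS-Nox2 (COS-7 stably expressing human p22phox, Nox2, p47phox, p67phox) plated in OPTIMEM at 2.5 x 10³ cells/well; 10 min at 37 °C in PBS with L-012, then stimulated with 5 µM PMA; luminescence followed over time; superoxide specificity checked with SOD 150 U/mL. IC50 by three-parameter non-linear fit, Hill slope 1, top/bottom fixed 100/0.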

Data set [2] has as its target T1, NADPH oxidase 2. Nature of the data set: Inhibition of full length human NOX2 transfected in COS 22 cells assessed as inhibition of Phorbol 12-myristate 13-acetate-stimulated ROS generation by measuring H2O2 production by fluorescence assay in presence of superoxide dismutase. Conditions: read-out: IC50. Format: cell-based. In outline:
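Intact COS-Nox2 cells in Hepes pH 7.4 buffer with 0.1 mM Amplex Red, 0.32 U/ml HRP and 150 U/mL SOD, drug 15 min at 37 °C; started with 5 µM PMA; fluorescence monitored 1 h at 37 °C; rate as RFU/min minus unstimulated cells; % of vehicle control.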

The target in another data set is T2, NADPH oxidase 5 (Homo sapiens, UniProt Q96PH1).
T2 sequence (Q96PH1 whole entry): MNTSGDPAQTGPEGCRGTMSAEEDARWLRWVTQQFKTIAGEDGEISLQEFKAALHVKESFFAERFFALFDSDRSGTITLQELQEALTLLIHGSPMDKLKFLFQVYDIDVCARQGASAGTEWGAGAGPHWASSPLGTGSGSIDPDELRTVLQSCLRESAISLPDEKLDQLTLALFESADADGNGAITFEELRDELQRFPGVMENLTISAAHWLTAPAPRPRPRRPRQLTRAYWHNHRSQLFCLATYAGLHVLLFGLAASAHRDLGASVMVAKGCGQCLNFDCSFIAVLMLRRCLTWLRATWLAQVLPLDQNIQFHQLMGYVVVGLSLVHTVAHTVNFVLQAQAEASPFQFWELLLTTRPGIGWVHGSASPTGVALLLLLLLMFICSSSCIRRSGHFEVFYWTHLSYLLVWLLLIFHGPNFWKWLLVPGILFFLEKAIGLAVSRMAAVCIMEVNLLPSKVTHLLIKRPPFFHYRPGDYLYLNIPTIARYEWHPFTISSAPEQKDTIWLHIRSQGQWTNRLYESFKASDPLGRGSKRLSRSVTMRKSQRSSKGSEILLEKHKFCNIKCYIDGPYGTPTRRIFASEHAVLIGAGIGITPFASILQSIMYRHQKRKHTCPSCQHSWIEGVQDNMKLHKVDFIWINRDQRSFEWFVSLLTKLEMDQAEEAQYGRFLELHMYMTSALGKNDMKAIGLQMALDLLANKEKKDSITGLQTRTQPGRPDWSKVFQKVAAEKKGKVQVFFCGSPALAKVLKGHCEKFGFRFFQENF
Kind of data set: Inhibition of full length human NOX5 transfected in HEK cells assessed as inhibition of ionomycin-stimulated ROS generation by chemiluminescence assay. In kind it is cell-based, HEK293. In outline: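 HEK-Nox5 cells at 5 × 10⁴ cells/well in OPTIMEM, 10 min at 37 °C in PBS with L-012, then stimulated with 1 µM PMA/0.1 µM ionomycin; luminescence over time; SOD 150 U/mL used to confirm superoxide specificity. IC50 by three-parameter fit, Hill slope 1, top/bottom fixed 100/0.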

Data set [3] concerns the target Xanthine dehydrogenase/oxidase (Bos taurus, UniProt P80457). Nature of the data set: Inhibition of bovine milk xanthine oxidase assessed as hypoxanthine-stimulated ROS generation by measuring H2O2 production at 25 to 50 uM by fluorescence assay. As to conditions: cattle.
Data set [4] can be described thus: Cytotoxicity against african green monkey COS7 cells expressing human p22phox assessed as cell viability at 25 to 50 uM after 15 mins by luminogenic assay. Format: cell-based. As to conditions: chlorocebus aethiops, cos-7, 0.25 h. In outline:
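COS-22 cells plated at 2.5 x 10³ cells/well in OPTIMEM, exposed 15 min to compounds at various concentrations; dead-cell protease release read with luminogenic AAF peptide substrate, signal before and after digitonin used to derive % dead; reported as % live cells (100 − % dead) per well.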

Another data set addresses T3, NADPH oxidase 1 (Homo sapiens, UniProt Q9Y5S8).
T3 sequence (Q9Y5S8 whole entry): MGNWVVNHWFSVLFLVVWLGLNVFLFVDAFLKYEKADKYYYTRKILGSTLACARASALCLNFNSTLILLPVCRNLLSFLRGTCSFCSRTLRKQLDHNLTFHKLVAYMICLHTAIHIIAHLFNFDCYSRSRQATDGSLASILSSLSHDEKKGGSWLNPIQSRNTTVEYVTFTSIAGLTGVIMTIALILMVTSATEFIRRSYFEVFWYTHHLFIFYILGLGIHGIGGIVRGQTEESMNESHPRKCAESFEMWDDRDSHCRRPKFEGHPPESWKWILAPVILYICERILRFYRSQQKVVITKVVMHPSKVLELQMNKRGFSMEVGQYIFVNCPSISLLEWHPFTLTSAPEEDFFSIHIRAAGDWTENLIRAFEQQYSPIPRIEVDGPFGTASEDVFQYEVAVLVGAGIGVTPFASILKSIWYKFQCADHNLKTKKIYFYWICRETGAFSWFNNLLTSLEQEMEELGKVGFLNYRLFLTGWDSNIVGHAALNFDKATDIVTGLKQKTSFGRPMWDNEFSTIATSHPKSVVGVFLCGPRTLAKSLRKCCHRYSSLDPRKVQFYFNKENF
Kind of data set: Inhibition of full length human NOX1 transfected in COS 22 cells assessed as inhibition of constitutive ROS generation by chemiluminescence assay. As to conditions: read-out: IC50.

In the next data set the target is T4, NADPH oxidase 4 (Homo sapiens, UniProt Q9NPH5).
T4 sequence (Q9NPH5 whole entry): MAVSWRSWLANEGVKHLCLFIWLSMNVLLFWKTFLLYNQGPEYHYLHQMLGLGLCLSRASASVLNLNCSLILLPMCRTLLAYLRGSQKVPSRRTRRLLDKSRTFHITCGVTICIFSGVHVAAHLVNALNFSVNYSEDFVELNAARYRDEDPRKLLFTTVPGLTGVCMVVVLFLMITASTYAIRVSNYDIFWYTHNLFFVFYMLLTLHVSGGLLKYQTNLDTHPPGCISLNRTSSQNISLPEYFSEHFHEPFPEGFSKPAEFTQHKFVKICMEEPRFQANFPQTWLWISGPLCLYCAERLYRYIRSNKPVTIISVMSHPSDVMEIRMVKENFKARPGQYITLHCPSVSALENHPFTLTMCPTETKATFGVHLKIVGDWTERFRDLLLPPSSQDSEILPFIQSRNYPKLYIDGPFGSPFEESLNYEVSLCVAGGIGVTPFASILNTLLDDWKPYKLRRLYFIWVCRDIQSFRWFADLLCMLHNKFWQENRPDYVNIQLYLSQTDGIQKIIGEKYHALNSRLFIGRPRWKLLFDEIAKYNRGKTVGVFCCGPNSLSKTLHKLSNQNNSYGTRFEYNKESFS
Nature of the data set: Inhibition of full length human NOX4 transfected in COS 22 cells assessed as inhibition of ROS generation by measuring H2O2 production by fluorescence assay.

Xanthine dehydrogenase/oxidase, sequence (P80457 whole entry): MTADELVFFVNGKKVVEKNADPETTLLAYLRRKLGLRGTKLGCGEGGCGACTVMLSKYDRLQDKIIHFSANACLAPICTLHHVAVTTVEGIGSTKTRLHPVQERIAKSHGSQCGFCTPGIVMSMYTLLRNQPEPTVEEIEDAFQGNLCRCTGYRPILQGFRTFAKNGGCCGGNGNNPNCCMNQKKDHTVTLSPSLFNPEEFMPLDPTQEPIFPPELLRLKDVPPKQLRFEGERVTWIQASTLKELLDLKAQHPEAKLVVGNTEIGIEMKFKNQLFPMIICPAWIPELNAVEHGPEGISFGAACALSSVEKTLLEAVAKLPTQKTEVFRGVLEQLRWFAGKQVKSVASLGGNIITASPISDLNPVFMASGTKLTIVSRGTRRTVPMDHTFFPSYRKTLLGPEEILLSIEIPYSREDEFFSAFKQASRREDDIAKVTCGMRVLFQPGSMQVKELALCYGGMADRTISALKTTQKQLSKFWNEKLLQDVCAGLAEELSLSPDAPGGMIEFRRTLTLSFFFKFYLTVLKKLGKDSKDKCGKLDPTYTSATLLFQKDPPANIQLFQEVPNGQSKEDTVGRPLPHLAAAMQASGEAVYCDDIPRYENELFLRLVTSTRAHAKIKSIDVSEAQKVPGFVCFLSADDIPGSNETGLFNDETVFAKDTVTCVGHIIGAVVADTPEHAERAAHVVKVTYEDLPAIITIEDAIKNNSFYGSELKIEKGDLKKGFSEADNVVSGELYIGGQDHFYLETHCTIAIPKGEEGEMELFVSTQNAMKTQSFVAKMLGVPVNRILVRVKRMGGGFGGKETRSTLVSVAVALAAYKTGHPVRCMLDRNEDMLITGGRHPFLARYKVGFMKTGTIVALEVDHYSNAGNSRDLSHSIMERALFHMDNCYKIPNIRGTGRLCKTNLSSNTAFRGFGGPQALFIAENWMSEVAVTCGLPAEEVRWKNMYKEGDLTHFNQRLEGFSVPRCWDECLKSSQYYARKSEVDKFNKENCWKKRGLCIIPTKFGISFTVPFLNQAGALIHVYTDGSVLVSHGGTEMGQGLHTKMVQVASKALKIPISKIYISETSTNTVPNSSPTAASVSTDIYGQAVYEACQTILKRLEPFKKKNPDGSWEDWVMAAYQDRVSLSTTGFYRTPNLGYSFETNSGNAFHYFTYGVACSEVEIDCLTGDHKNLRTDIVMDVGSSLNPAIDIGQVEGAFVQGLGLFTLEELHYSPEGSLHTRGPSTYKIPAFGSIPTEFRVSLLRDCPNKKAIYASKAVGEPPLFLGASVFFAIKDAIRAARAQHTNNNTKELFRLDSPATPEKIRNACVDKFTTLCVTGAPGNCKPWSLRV

On to `CC(C)C[C@@H]1N[C@H]2CC(C)(C)[C@@H]1c1c(Br)cccc12` (racemic), for which the IC50 (commonly the midpoint of a concentration-inhibition curve) is 31 µM on NADPH oxidase 2 [1]; 78 µM on NADPH oxidase 2 [2]; 18 µM on NADPH oxidase 5; 32 µM at NADPH oxidase 1; greater than 100 µM on NADPH oxidase 4 (read-out: IC50). Moreover, the “inhibition (INH)” value in data set [3] was “Not Active”. The Activity result in data set [4] was “Non-toxic”.

In the case of `C=C(C)C[C@H]1[C@H]2c3c(Br)cccc3[C@H](CC2(C)C)N1S(=O)(=O)c1ccc(F)cc1` (racemic), the concentration for half-maximal inhibition (IC50) is greater than 100 µM on NADPH oxidase 2 [1]; greater than 100 µM at NADPH oxidase 2 [2]; greater than 100 µM at NADPH oxidase 5; greater than 100 µM at NADPH oxidase 1; “Not Active” at NADPH oxidase 4 (cos 22). Besides, in data set [3], the “inhibition (INH)” value is “Not Active”.

Consider `C=C(C)C[C@H]1[C@H]2c3c(Br)cccc3[C@H](CC2(C)C)N1Cc1c[nH]c2ccccc12` (racemic), for which the IC50 was greater than 100 µM on NADPH oxidase 2 [1]; greater than 100 µM at NADPH oxidase 2 [2]; greater than 100 µM on NADPH oxidase 5; greater than 100 µM on NADPH oxidase 1; “Not Active” at NADPH oxidase 4 (cos 22). In data set [3], the “inhibition (INH)” value is “Not Active”.
